PubChem BioAssay AID624466 (The Scripps Research Institute Molecular Screening Center, 2012)
Several values for one entry are separate records, joined by “and”; a condition that tells them apart may be missing. Identical values can stand only once. Out of some 360,000 compounds screened, about 5,400 (1.5%) were called active. For the sample, actives were picked, then their nearest neighbours and some compounds at random. Values without a mark were called inactive.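 Rule for the calls: active = inhibition above a per-plate cutoff, the mean inhibition of test compounds on that plate plus 3 SD (cut at about 49% in these data); inactive = the rest.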

Biological target: Trace amine-associated receptor 1 (Homo sapiens) (UniProt Q96RJ0)
Sequence (Q96RJ0 whole entry, looked up): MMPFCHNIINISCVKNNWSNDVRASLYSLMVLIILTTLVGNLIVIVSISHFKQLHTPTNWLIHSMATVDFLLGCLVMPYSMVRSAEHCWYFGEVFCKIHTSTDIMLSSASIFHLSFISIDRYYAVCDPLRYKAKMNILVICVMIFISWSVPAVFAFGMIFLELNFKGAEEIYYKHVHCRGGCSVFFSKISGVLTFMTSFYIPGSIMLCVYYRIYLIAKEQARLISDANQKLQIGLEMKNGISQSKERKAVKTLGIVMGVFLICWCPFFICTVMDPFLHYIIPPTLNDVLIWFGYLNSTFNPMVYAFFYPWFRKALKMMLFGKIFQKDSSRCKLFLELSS
Experiment: human TAAR1 antagonists, primary screen, Fluo-8 calcium fluorescence, CHO RD-HGA16 cells (AID 624466);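 note: 0% = DMSO plus EC80 beta-PEA response and 100% = DMSO alone without agonist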
Conditions: CHO RD-HGA16 TAAR1, Fluo-8 calcium fluorescence, antagonist; at 3 µM; active compounds read high
Summary of the method: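 System: CHO RD-HGA16 cells bearing hTAAR1. Reagent: EC80 β-phenethylamine stimulus. Schedule: seeding 17-24 h prior, 75-min 37 °C, 30-min RT dye loading. Signal: Fluo-8 intracellular calcium dye fluorescence, real-time kinetic reads. Read-out: % inhibition from peak post-agonist over basal fluorescence ratio. Benchmarks: vehicle wells and EC80 agonist wells. Replicates: n of 1.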

Question: CCn1ccnc1CN(C)C(=O)c1ccc2nc(Cc3ccc(OC)cc3)oc2c1 was tested. Which inhibition did it give?
Answer: 9.63%

Question: With CCOC(=O)c1c(NC(=O)C2(C)Cc3ccccc3C(=O)O2)sc2c1CCCC2 (stereo not drawn) as the compound, how does the inhibition read?
Answer: -23.7%

Question: Which inhibition does the source give for CCCCCn1nnnc1C1c2ccccc2C(=O)N1Cc1ccco1 (stereo not drawn) here?
Answer: -12.2%

Question: For CC(C)(C)n1nc2c(c1NC(=O)c1ccc(S(=O)(=O)N3CCCC3)cc1)CS(=O)C2 (stereo not drawn), which inhibition is on record?
Answer: 4.79%

Question: How did the inhibition turn out when COc1ccc(C2=CN(Cc3ccccc3)C(c3ccc(OC)cc3)CC2=O)cc1 (stereo not drawn) was run?
Answer: -4.92%

Question: Which inhibition does the source give for Cc1cc(Cl)c(S(=O)(=O)NCc2cccnc2)cc1OCC(N)=O here?
Answer: -0.54%

Question: NC(=O)c1ncn([C@@H]2O[C@H](C(=O)O)[C@@H](O)[C@H]2O)n1 was tested. Which inhibition did it give?
Answer: -11.9%

Question: With COC(=O)C1=C(C)N(Cc2ccc(C(F)(F)F)cc2)C(=NCc2ccc(C(F)(F)F)cc2)NC1c1cccc(Cl)c1 (stereo not drawn) as the compound, how does the inhibition read?
Answer: 12.3%

Question: For CCN1CCN(C(=O)c2cc3cc4ccc(OC)cc4nc3s2)CC1, which inhibition is on record?
Answer: 0.15%

Question: How did the inhibition turn out when CN(c1ccccc1)S(=O)(=O)c1ccc(Cl)c(C(=O)OCC(N)=O)c1 was run?
Answer: -0.08%

Question: For OC(c1cc(Cl)cc(Cl)c1)c1ncc(-c2ccccc2C(F)(F)F)[nH]1 (stereo not drawn), which inhibition is on record?
Answer: 11.8%

Question: For COc1cc(/C=N/NC(=S)Nc2cccnc2)cc(OC)c1O, which inhibition is on record?
Answer: -25%

Question: For CC1Cc2[nH][nH]c(=O)c2C(C2CCCC2)O1 (stereo not drawn), which inhibition is on record?
Answer: 2.81%

Question: With COc1ccc(-c2[nH]ncc2/C=N/NC(=O)c2cc(Br)ccc2O)c(OC)c1 as the compound, how does the inhibition read?
Answer: -4.36%

Question: For CC(C)(C)S(=O)N1Cc2cc(C(=O)NCCCN3CCOCC3)nc(-c3cccc(-c4cc5ccccc5o4)c3)c2[C@H]1CCO (stereo partly drawn), which inhibition is on record?
Answer: 8.67%

Question: Which inhibition does the source give for O=C(COC(=O)c1c2c(nc3ccccc13)CCCC2)c1ccc(Br)s1 here?
Answer: 49% (active)

Question: With Cc1ccc(S(=O)(=O)N[C@H]2CCC[C@@H]2O)cc1 as the compound, how does the inhibition read?
Answer: -6.11%

Question: Which inhibition does the source give for Cc1ccccc1OCC(=O)Nc1ccc(N2CCN(C(=O)C(C)C)CC2)c(Cl)c1 here?
Answer: 51.1% (active)

Question: How did the inhibition turn out when O=C(Nc1ccc(Br)cc1)C1CCC(=O)N1Cc1ccccc1Cl (stereo not drawn) was run?
Answer: 11.4%

Question: With CCOC(=O)C1=CN(Cc2ccc(Br)cc2)S(=O)(=O)NC1C (stereo not drawn) as the compound, how does the inhibition read?
Answer: 49.1% (active)

Question: COc1cc(C#Cc2ccc3cc(CCCO)oc(=O)c3c2)cc(OC)c1 was tested. Which inhibition did it give?
Answer: 26.9%

Question: COc1ccc(N2c3ccccc3CN(Cc3ccccc3)[C@@H](C)[C@H]2Cc2ccc(-c3ccccc3)cc2)cc1 was tested. Which inhibition did it give?
Answer: -11.9%

Question: Which inhibition does the source give for CCOCCCN1C(=O)CN(C2CCCCC2)C(=O)C1c1ccc(OCC)c(OC)c1 (stereo not drawn) here?
Answer: 11.2%

Question: Which inhibition does the source give for C/C(=N\Nc1ncc(Cl)cc1Cl)c1ccc(S(=O)(=O)NCc2ccco2)cc1 here?
Answer: 49.3% (active)

Question: COc1ccc(/C=C/C(=O)Nc2ccc(C34CC5CC(CC(O)(C5)C3)C4)cc2)cc1OC was tested. Which inhibition did it give?
Answer: 71.5% (active)

Question: COc1cc(OC)c(-n2cc(-c3ccc(Cl)cc3)[nH]c2=O)cc1Cl was tested. Which inhibition did it give?
Answer: 85.5% (active)

Question: Which inhibition does the source give for Cc1ccnc(N2C(=O)c3ccccc3C2Nc2ccc3c(c2)OCCO3)c1 (stereo not drawn) here?
Answer: -4.03%

Question: CCC(C(=O)OCC(=O)Nc1c(Cl)cc(Cl)cc1Cl)c1ccccc1 (stereo not drawn) was tested. Which inhibition did it give?
Answer: 15.1%

Question: CCc1nc2oc3ccccc3c(=O)c2c(=O)n1Cc1ccc(OC)cc1 was tested. Which inhibition did it give?
Answer: 3.24%

Question: How did the inhibition turn out when COc1ccc(-c2nc3cnccn3c2NC2CCCCC2)cc1-c1cccc(Cl)c1 was run?
Answer: -50.3%

Question: NC(=O)COc1ccc(/C=N/NC(=O)C2CCCN2S(=O)(=O)c2ccc(Cl)cc2)cc1 (stereo not drawn) was tested. Which inhibition did it give?
Answer: 15.8%

Question: CN(C)c1ccc(/C=C2\NC(=S)N(Cc3ccccc3)C2=O)cc1 was tested. Which inhibition did it give?
Answer: 74.3% (active)

Question: For O=S(=O)(NCC1CCCO1)c1cnc(Cl)c(Cl)c1 (stereo not drawn), which inhibition is on record?
Answer: 12.4%

Question: With OC(c1ccccc1)(c1ccccc1)C1CCN(CCCOc2ccccc2)CC1 as the compound, how does the inhibition read?
Answer: 19.2%

Question: With COC(=O)[C@]1(C)N[C@H](c2ccc(-c3ccc(Cl)c(Cl)c3)cc2)[C@@H]2C(=O)N(C)C(=O)[C@@H]21 as the compound, how does the inhibition read?
Answer: 20.9%

Question: Which inhibition does the source give for O=C(N[C@H](Cc1ccccc1)C(=O)N1CCCN(Cc2cccs2)CC1)[C@H]1O[C@@H](n2ccc(=O)[nH]c2=O)[C@H](O)[C@@H]1O here?
Answer: -9.92%

Question: How did the inhibition turn out when O=C(CNC(c1ccccc1)c1ccccc1)Nc1ccc(F)cc1 was run?
Answer: -11.9%

Question: CC(C)(C)C(=O)c1c(N)[nH]c(C(=O)c2ccccc2)c1-c1ccc(F)cc1 was tested. Which inhibition did it give?
Answer: 2.74%

Question: For COc1ccc(NS(=O)(=O)c2ccc(N3CCOCC3)c(NC(=O)/C=C/C(=O)O)c2)cc1, which inhibition is on record?
Answer: -2.93%

Question: How did the inhibition turn out when COc1ccc(CNC(=O)C(c2ccc(O)cc2)N(Cc2ccco2)C(=O)c2snc(C(N)=O)c2N)cc1 (stereo not drawn) was run?
Answer: 65% (active)

Question: How did the inhibition turn out when O=C(NNC(=O)c1ccccc1O)c1ccccc1O was run?
Answer: -13.5%

Question: Which inhibition does the source give for CCOc1ccc(N2CC(C(=O)NCc3ccccn3)CC2=O)cc1 (stereo not drawn) here?
Answer: -11.4%

Question: For CCO/C([O-])=N/c1c[n+](N2CCOCC2)no1, which inhibition is on record?
Answer: -14.5% and -7.68%
